Compound activity (PubChem BioAssay)
Measles CPE: protection of cells from measles virus | Measles virus-infected cells, CPE protection, absorbance | protection (pct of control), % at 4 µM | actives 1.5% (n = 140,000); in the data active means protection mostly above about 24%, no sharp cut-off; inactive means mostly below about 26%
Yeast lifespan up: yeast lifespan extension. inhibition of the nicotinamide effect, % at 10 µM. S. cerevisiae growth with nicotinamide, OD615; deaD strain in restrictive glucose medium. actives 0.68% (n = 130,000);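 active means inhibition above a set limit, placed 3 SD over the median of all compounds, cut at about 26% in these data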;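 further: 0% = nicotinamide-treated wells and 100% = cells grown without nicotinamide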
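assay system = DeaD-strain S. cerevisiae | buffer or medium = restrictive glucose medium | reagent = 1.5 mM nicotinamide | compound = 10 µM single point, 0.25% DMSO | incubation = 48 h compound exposure at 30 °C, humidified | signal = OD615 measurement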
BB579 growth dn: chemicals that inhibit yeast BB579 growth in restrictive medium (lifespan-shortening candidates); S. cerevisiae BB579 growth, OD615, 48 h; inhibition, % at 10 µM; actives 0.51% (n = 140,000); AID 804;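 active means inhibition above a set limit, 3 SD over the mean compound inhibition, cut at about 44% in these data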
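Test system: DeaD yeast strain BB579 / Buffer or medium: restrictive glucose-based CSMM-D medium / Doses: single 10 µM dose / Schedule: 4 h cell preincubation, 48 h compound exposure, 30 °C humidified / Technique: culture absorbance at 615 nm / Controls: amphotericin B positive control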
RAM network inh: inhibitors of the yeast RAM network. inhibition, % at 50 µM. AID 868. actives 1.8% (n = 190,000). S. cerevisiae dse1pr::URA3 reporter, 5-FOA growth OD615, 2 d; analog-sensitive cbk1-as2 kinase mutant strain;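 active means inhibition above a set limit, 3 SD over mean compound inhibition, cut at about 8.4% in these data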;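 further: 0% = DMSO-only wells with no growth and 100% = 10 µM 1-NA-PP1 full growth; inhibition rescues growth on 5-FOA so higher OD means more RAM inhibition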
sdo1 growth: compounds rescuing growth of sdo1-depleted yeast, bone marrow failure model; S. cerevisiae sdo1-depleted JHY4D growth rescue, OD600 30 h; hits give high values; pdr5 snq2 efflux-pump mutant strain; z-score at 10 µM; actives 0.21% (n = 140,000);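 active means z-score above 3 at both the 24 hr and the 30 hr optical density reads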;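 further: z-score against mean and SD of all compound wells on the same plate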
An asterisk follows results filed as active; / = no result shown. Hits are enriched below; roughly 3.8% of the tested compounds scored in any of these assays.

SMILES	Measles CPE	Yeast lifespan up	BB579 growth dn	RAM network inh	sdo1 growth
Cc1ccc(Sc2ccc(C=C3C(=O)N(C)C(=O)N(C)C3=O)o2)cc1	/	/	/	8	/
COc1ccc(C2C(C#N)=C(N)Oc3c2c(=O)oc2ccccc32)cc1Cn1cc([N+](=O)[O-])cn1 (stereo not given)	24*	-17	-25	2	0.96
CCCCCCn1c(=O)c(C(=O)Nc2cnccn2)c(O)c2ccccc21	/	/	/	8.7*	/
CCN1C(=O)C(=Cc2cc(C)n(C3CC3)c2C)C(=O)N(CC)C1=S	41	1	-53	4	0.27
O=c1c2ccccc2nc(CSc2ncnc3nc[nH]c23)n1-c1ccccc1Cl	9	/	-2	10*	-0.1
CCCCCc1nc2ccccc2c(=O)n1-c1ccccc1[N+](=O)[O-]	7	7	-21	5	-0.56
O=P(Oc1ccccc1)(Oc1ccccc1)C(Nc1ccccc1)c1ccccc1 (stereo not given)	11	4	-7	9.4*	-0.45
CCCCn1c(=O)c(C(=O)Nc2ccsc2C(=O)OC)c(O)c2ccccc21	10	5	-48	5	-0.55
CCOC(=O)C1CCN(/C=C2/C(=O)NC(=O)N(c3cccc(C)c3C)C2=O)CC1	/	/	/	0	/
Cc1cc(OCc2ccc([N+](=O)[O-])cc2)c2c3c(c(=O)oc2c1)CCCC3	46*	-5	-12	4	-0.05
FC(F)(F)C1=NC(C(F)(F)F)=NP(N2CCOCC2)(N2CCOCC2)=N1	13	-9	-26	-1	0.65
CC1(C)CC(=O)C2=C(C1)NC(=O)C21C(C(=O)OC(C)(C)C)=C(N)Oc2ccc(Br)cc21 (stereo not given)	15	-8	-40	3	-0.22
CN1C(=O)C(=Cc2ccc(-c3cccc(Cl)c3)o2)C(=O)N(C)C1=O	20*	21	-17	0	-0.17
CN1C2CCC1/C(=C/c1ccccn1)C(=O)/C2=C\c1ccccn1	0	37*	-31	2	-1.2
N=C1c2ccccc2CN1CC(=O)c1ccccc1	7	8	-18	-1	1.5
CC(=O)NC1CC2CCCC(C1)N2 (stereo not given)	28	-3	-16	-1	0.41
Cc1cccc(N/N=C(\C(N)=O)C2=NC(C)(C)Cc3ccccc32)c1	31	-6	-36	0	-1.7
COP(=O)(OC)C(Nc1ccccn1)c1ccccc1 (stereo not given)	12	-3	-11	0	0.61
COc1ccc(C)cc1NC1=NCCCS1	/	/	/	4	/
CCCCCn1c(=O)c(C(=O)NCc2ccncc2)c(O)c2ccccc21	26	0	0	-2	-0.45
Cn1cc(C(=O)c2ccccc2)c2ccccc21	12	-6	-10	1	-0.44
O=C(O)Cn1cc(C(=O)c2ccccc2)c2ccccc21	40*	-6	-18	0	2.8
CCCN1C2CCCC1CC(NC(C)=O)C2 (stereo not given)	49*	-10	-30	1	0.86
O=C1NC(=O)N(Cc2ccccc2)C(=O)/C1=C\c1ccco1	/	/	/	0	/
O=C1NC(=O)N(Cc2ccco2)C(=O)/C1=C/c1cccn1CCOc1ccccc1Cl	17	5	-19	8.7*	-0.87
SMILES	Measles CPE	Yeast lifespan up	BB579 growth dn	RAM network inh	sdo1 growth
CNS(=O)(=O)c1ccc(N=Cc2c(O)n(-c3ccccc3)c(=O)[nH]c2=O)cc1	/	/	/	9.4*	/
CCN(CC)C(=O)c1ccc(N2C(=O)C3CC=C(Cl)CC3C2=O)cc1 (stereo not given)	3	26*	-2	0	0.06
c1ccc2c(c1)[nH]c1cnccc12	33	6	-42	2	0.68
CCCCCc1nc2c(c(=O)c3ccccc3n2C)c(=O)n1C1CCCCCC1	26	34*	15	2	-2
CC(C)(C)C(=O)c1cn(Cc2ccccc2)c2ccccc12	/	/	/	0	/
CCOC(=O)C1(CCOc2ccccc2)CCN(Cc2ccc(C)s2)CC1	/	/	/	1	/
CC(C)N1CC=C(c2c[nH]c3ccccc23)CC1	36*	2	-24	1	1.1
Cc1cc(C=C2C(=O)N(C)C(=S)N(C)C2=O)c(C)n1-c1cccnc1	4	51*	13	1	-0.55
O=[N+]([O-])c1ccc(N2CCCC2)cc1N/N=C1\CN2CCC1CC2	8	2	-55	3	1.6
Cc1cccc(OCC(=O)N2CCN(Cc3ccncc3)CC2)c1	43*	-6	-16	1	0.66
N#CC1=C(N)Oc2c(c(=O)oc3ccccc23)C1c1ccc([N+](=O)[O-])o1 (stereo not given)	/	/	/	5	/
O=c1[nH]c2ccccc2o1	45*	-1	-3	-1	0.81
C(=NC12CN3CN(CN(C3)C1)C2)c1cccs1	55*	-18	-25	2	0.88
CC(NC(=O)Oc1ccccc1)C(c1cccs1)N1CCOCC1 (stereo not given)	17	/	-24	0	-0.49
CCCCn1c(=O)c(C=Nc2ccc(Cl)cc2)c(O)n(Cc2ccco2)c1=O	6	1	-58	8.5*	-0.12
CCc1c(C)nc(N)nc1N1N=C1SC(C(C)=O)C(C)=O	/	/	/	0	/
CC#CP(=O)(OC)C(O)(CF)c1ccccc1 (stereo not given)	5	3	-20	2	0.56
CC(C)CCNC(=O)c1cc(C(=O)c2cc(F)ccc2O)cn(CCC(C)C)c1=O	/	/	/	7	/
Cc1cc(/C=C2/C(=O)NC(=O)N(C)C2=O)c(C)n1-c1ccccc1	/	/	/	4	/
C=CCN(c1ccc(C(=O)N(CC)CC)cc1)S(C)(=O)=O	17	/	-12	2	2.1
CC(C)CCNC(=O)c1cc(C(=O)c2cc(Br)ccc2O)cn(CCC(C)C)c1=O	/	/	/	9.2*	/
CC(C)n1c(=O)c(C=Nc2ccc(S(N)(=O)=O)cc2)c(O)n(Cc2ccco2)c1=O	4	-6	-14	2	1.4
CCOCCCNC(=O)C1c2cc(OC)c(OC)cc2C(=O)N2CCCCC12 (stereo not given)	11	1	-6	1	-0.51
CNC(=O)Oc1cccc(-c2cn3cc(OC(=O)NC)ccc3n2)c1	8	-3	51*	0	-2
CCC(C)NC(=O)c1c(N)n(CC2CCCO2)c2nc3ccccc3nc12 (stereo not given)	29	-7	-29	9.1*	-2.3
SMILES	Measles CPE	Yeast lifespan up	BB579 growth dn	RAM network inh	sdo1 growth
COP(=O)(OC)/C(C=O)=N/Nc1ccc([N+](=O)[O-])cc1	/	/	/	0	/
CN(C)C1(c2nnnn2CCOC(=O)Nc2ccc(Cl)cc2)CCCCC1	3	66*	-12	1	-1.1
Cc1c2ccncc2c(C)c2c1[nH]c1ccccc12	0	-8	100*	-1	-1.8
O=C(Nc1cccc2ccccc12)c1nn(C23CC4CC(CC(C4)C2)C3)cc1Br	38*	-14	-38	2	-0.72
CCC(C)C12CN3CCN(CC(C)(C3)C1O)C2 (stereo not given)	/	/	/	0	/
OC(c1ccc(F)cc1)C(c1ccccc1)N1CCOCC1 (stereo not given)	39*	-2	-33	2	0.01
COc1ccc(C(=O)C(C)(C)NO)cc1	8	9	52*	-1	1.6
